High-throughput results as filed in PubChem.
CCR6 antagonist: blocks CCL20-driven beta-arrestin recruitment at human CCR6; P51684; CHO-K1 CCR6 PathHunter beta-arrestin, luminescence, CCL20-stimulated; inhibition, % at 20 µM; 340,000 tested, 0.49% active; AID 493098;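 active means compounds whose inhibition of the agonist-driven luminescence signal at 20 µM reaches about 50%, limit read from the data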;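 further: cells stimulated with CCL20 at 14 nM final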
Target sequence (P51684 whole entry, looked up): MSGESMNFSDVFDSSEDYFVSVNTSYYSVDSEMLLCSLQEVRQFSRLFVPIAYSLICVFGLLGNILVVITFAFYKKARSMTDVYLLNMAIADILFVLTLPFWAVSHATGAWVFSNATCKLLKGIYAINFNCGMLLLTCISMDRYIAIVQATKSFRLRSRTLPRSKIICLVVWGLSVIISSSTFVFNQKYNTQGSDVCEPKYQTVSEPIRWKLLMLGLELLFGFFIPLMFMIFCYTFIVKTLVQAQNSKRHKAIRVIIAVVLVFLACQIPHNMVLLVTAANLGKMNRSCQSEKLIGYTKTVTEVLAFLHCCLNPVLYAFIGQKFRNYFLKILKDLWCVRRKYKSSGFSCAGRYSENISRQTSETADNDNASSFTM
CXCR6 inh: inhibitors of human CXCR6 receptor. AID 602244. inhibition, % at 20 µM. CHO-K1 PathHunter CXCR6 beta-arrestin, luminescence. 360,000 tested, 0.36% active. O00574; in the data active means inhibition above about 34%, passing the limit was not always enough;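 further: antagonist mode with CXCL16 agonist at 10 nM final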
APJ antag: antagonists of human APJ apelin receptor; P35414; CHO-K1 APJ beta-arrestin complementation, luminescence; inhibition, % at 20 µM; 330,000 tested, 0.32% active; AID 2521;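 active means inhibition above about 40% at 20 µM, limit read from the data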;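 further: cells challenged with 10 nM apelin-13 agonist together with compound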
APJ ag: APJ receptor agonism | 330,000 tested, 0.11% active | activation, % at 20 µM | P35414 | CHO-K1 APJ PathHunter beta-arrestin, luminescence; 0% DMSO wells, 100% apelin;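 active means activation more than six SD over the plate average, tested at 20 µM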
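Test system: CHO-K1 APJ beta-arrestin complementation cell line | Compound: Single test compound dose, 20 µM final, 1% DMSO | Incubation: Compound 90 min 25 °C, reagent 1 h | Measured by: beta-gal luminescence | Read-out basis: APJ–arrestin association signal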
EBI2 antag: antagonists of human EBI2 receptor; EBI2 beta-arrestin recruitment, luminescence, 7a,25-OHC stimulated; AID 651636; P32249; 360,000 tested, 0.81% active; inhibition, % at 5 µM; in the data active means inhibition above about 38%;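 further: enzyme fragment complementation signal reports receptor beta-arrestin coupling in cells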
Target sequence (P32249 whole entry, looked up, the tested form may be a part): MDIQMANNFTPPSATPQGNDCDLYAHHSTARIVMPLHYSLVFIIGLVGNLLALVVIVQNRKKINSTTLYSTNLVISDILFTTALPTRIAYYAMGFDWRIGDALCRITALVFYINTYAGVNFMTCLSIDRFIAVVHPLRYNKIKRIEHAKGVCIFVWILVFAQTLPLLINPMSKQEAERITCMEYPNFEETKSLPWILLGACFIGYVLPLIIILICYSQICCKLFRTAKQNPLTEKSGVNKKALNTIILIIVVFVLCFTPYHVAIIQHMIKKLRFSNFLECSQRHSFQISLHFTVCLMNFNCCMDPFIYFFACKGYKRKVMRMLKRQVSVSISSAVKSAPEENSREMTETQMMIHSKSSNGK
Each line names hits and unclear results; the compound was inactive in the other large screens. Only some compounds are listed: those with a hit (about 1.5% of all), similar ones and a draw of the others.

CC(C)C1Nc2c(O)cc(Cl)c([N+](=O)[O-])c2C2C=CCC21 (stereo not given)	CCR6 antagonist 50 (no result: APJ antag, APJ ag)
C/C(=C\C(=O)c1ccc(Br)cc1)NNC(=O)c1ccccc1	CCR6 antagonist 65
CCc1nc2ccc(C(=O)NCCN(C)C)cn2c1N(CC)CCOC	none (no result: CCR6 antagonist, APJ antag, APJ ag)
COc1ccc(NC(=S)Nc2cccc3cnccc23)cc1	none
COC(=O)[C@]12CCCCC=C1N(Cc1ccccc1)C(=O)[C@H](CC(=O)NCC13CC4CC(CC(C4)C1)C3)C2	none (no result: CCR6 antagonist, APJ antag, APJ ag)
Cc1cccc(OCC(=O)NCC(=O)N/N=C/c2cc(Br)cc(Br)c2O)c1	CXCR6 inh 45.4
Cc1ccc(C2=NC(=O)/C(=C/c3cc(O)c(O)c(Br)c3)S2)cc1	none
C/C(=N/Nc1ccc([N+](=O)[O-])cc1)c1c[nH]c2ccccc12	CCR6 antagonist 70.4
COCCN1C(=O)COc2ccccc2C1C(=O)Nc1ccc2c(c1)OCCO2 (stereo not given)	none (no result: CCR6 antagonist, APJ antag, APJ ag)
O=C(c1ccc(-c2ccccc2)cc1)N1CCCC1	none
CC(=O)c1ccc(N2CCN(C(=O)/C=C/c3cccs3)CC2)cc1	none
CC(C)SC1=NC(C)(C)C=C(/C=C/c2ccc(Cl)cc2Cl)N1	CCR6 antagonist 51
CCOC(=O)[C@]12CCC=C1N(Cc1ccc(Cl)cc1Cl)C(=O)[C@H](CC(=O)NCc1ccc(OC)c(OC)c1)C2	none (no result: CCR6 antagonist, APJ antag, APJ ag)
N#C/C(=C(/O)c1ccc(Br)s1)c1nc2ccccc2[nH]1	none
O=c1ccc2cc3c([nH]c4ccc(Br)cc43)oc-2c1O	CXCR6 inh 45 (no result: CCR6 antagonist)
COc1ccc([C@H]2CC(=O)C=C(c3cccc(Cl)c3)C2)cc1	none
CC(C)(C)n1c(O)c2n(c1=O)Cc1ccccc1N=C2c1ccccc1	none (no result: CCR6 antagonist, APJ antag, APJ ag)
COc1ccc(CN2C[C@@H](CO)O[C@@H](n3cnc4c(NCCN(C)C)ncnc43)C2)cc1	none (no result: CCR6 antagonist, APJ antag, APJ ag)
O=C(NC1CC1)C1CCN(S(=O)(=O)c2cc([N+](=O)[O-])ccc2Cl)CC1	none
COc1ccccc1N(C(C)=O)C1=C(Cl)C(=O)c2ccccc2C1=O	CXCR6 inh 96.5 (no result: CCR6 antagonist, APJ antag, APJ ag)
C#CCOCCOCCOCCNc1nc(N2CCN(C(=O)CCCCCCCCCCNC(=O)[C@H]([C@@H](C)CC)n3cc(CCCCN=C(N)N)nn3)CC2)nc(N2CCN(C(=O)CCCCCCCCCCNC(=O)[C@H](CCCN=C(N)N)n3cc(C[C@@H](C)CC)nn3)CC2)n1	APJ ag 73 (no result: CCR6 antagonist, CXCR6 inh, EBI2 antag)
O=C(CSc1cccc[n+]1[O-])Nc1cc(Cl)ccc1[N+](=O)[O-]	none
COc1cc(C(=O)NC(=S)Nc2ccc([N+](=O)[O-])cc2)cc(OC)c1OC	APJ antag 41
C[C@H](CO)N1C[C@H](C)[C@H](CN(C)Cc2ccncc2)Oc2cc(-c3ccccc3F)ccc2S1(=O)=O	none (no result: CCR6 antagonist, APJ antag, APJ ag)
Cn1c(CNc2ccc(Cl)cc2)nc2ccccc21	none
C[C@@H]1CN([C@H](C)CO)C(=O)CCCn2nncc2CO[C@H]1CN(C)Cc1cccnc1	none (no result: CCR6 antagonist, APJ antag, APJ ag)
CCC(=O)N1CCN(c2cc(C)ccc2C)CC1	none
CN(C)S(=O)(=O)c1ccc(C(=O)Nc2ccc3c(c2)CCC3)cc1	EBI2 antag 56
O=C(C(c1ccccc1)N1CCOCC1)N1CCOCC1 (stereo not given)	none
CCCNC(=O)C1(C)CCCN(Cc2cc(-c3ccccc3)nn2C)C1 (stereo not given)	none (no result: CCR6 antagonist, APJ antag, APJ ag)
CCOc1cc(CNCc2ccncc2)cc(Br)c1OCc1ccc(F)cc1	EBI2 antag 59
COc1ccc(N2CCN(C(=O)CN(Cc3ccc(Cl)cc3)S(C)(=O)=O)CC2)cc1	CXCR6 inh 71
COc1ccc(C(=O)NC(=S)Nc2ccccc2N2CCCCC2)cc1[N+](=O)[O-]	CCR6 antagonist 72
CCC(C)[C@H]1CNC(=O)C(=O)N1CC1CCCCC1 (stereo not given in full)	none (no result: CCR6 antagonist, APJ antag, APJ ag)
CCCc1sc(N/N=C/c2ccccn2)nc1-c1ccc(F)cc1	CCR6 antagonist 69
O=C(Cc1ccccc1[N+](=O)[O-])N1CCN(c2ccccc2F)CC1	none
O=C(N/N=C\c1cc(Br)ccc1O)c1ccc(S(=O)(=O)N2CCCCC2)cc1	EBI2 antag 58
O=C(NC1CCCC1)N[C@@H]1CC[C@@H](CC(=O)N2CCOCC2)O[C@@H]1CO	none (no result: CCR6 antagonist, CXCR6 inh, APJ antag, APJ ag)
Cc1ccccc1/C=N/n1c(-c2cc(-c3ccccc3)n[nH]2)n[nH]c1=S	none
C=CCN(CC=C)C(=S)NC(=O)c1ccc(OC)cc1	none
CC1=NN(C(=O)c2ccc(Cl)cc2)C(O)(c2ccccc2)C1 (stereo not given)	CCR6 antagonist 55
COC(=O)c1ccccc1NC1=C/C(=N\S(=O)(=O)c2ccc(C(=O)O)cc2)c2ccccc2C1=O	CCR6 antagonist 55
CCC[C@H]1NC(=O)[C@H](C)N(C)C(=O)C(C)(C)C(=O)C(C)NC(=O)[C@H](Cc2ccc(OC)cc2)N(C)C(=O)[C@H](C(C)C)N(C)C(=O)CNC(=O)[C@H](CC(C)C)N(C)C(=O)CNC(=O)[C@H]([C@@H](C)CC)OC(=O)[C@H]1C (stereo not given in full)	none (no result: CXCR6 inh, EBI2 antag)
COc1ccc(CN(Cc2cccnc2)S(=O)(=O)c2ccc(-n3cnnn3)c(OC)c2)cc1	none
CCOC(=O)C1NN=C(C(=O)c2ccccc2)C1c1ccc(Cl)cc1 (stereo not given)	APJ antag 47
CN(C)CC(O)c1ccc(C=Cc2ccc(Cl)cc2)cc1 (stereo not given)	CCR6 antagonist 88 (no result: APJ antag, APJ ag)
CN(C)c1ccc(-c2csc(C(O)c3ccc(F)c(F)c3)n2)cc1 (stereo not given)	none (no result: CCR6 antagonist, APJ antag, APJ ag)
CCOc1ccc(C(=O)NC(=S)Nc2ccc(NC(=O)CC)cc2)cc1[N+](=O)[O-]	CCR6 antagonist 56
O=C(c1cc(-c2ccccc2Cl)on1)N1CCCC1	none
N#CC(C#N)=NNc1ccc([N+](=O)[O-])cc1	CCR6 antagonist 57, CXCR6 inh 43
Cc1cc(Cl)c(S(=O)(=O)NC2CCCC2)cc1OCC(=O)NC1CCCCC1	EBI2 antag 45
CCOC(=O)C1CCN(C(=O)COc2ccc(Br)cc2C)CC1	none
COC(=O)C1(C(=O)OC)C/C=C\CN(S(=O)(=O)c2ccccc2[N+](=O)[O-])CC1	none (no result: CCR6 antagonist, APJ antag, APJ ag)
Nc1c(C(=O)NC2CC2)sc2nc3c(c(-c4ccco4)c12)CC/C3=C/c1ccco1	CCR6 antagonist 51 (no result: APJ antag, APJ ag)
OC[C@@H]1CN(Cc2ccc3c(c2)OCO3)C[C@H](n2cnc3c(NC4CCCC4)ncnc32)O1	none (no result: CCR6 antagonist, APJ antag, APJ ag)
COC(=O)c1ccccc1NC1=C/C(=N\S(=O)(=O)c2cccs2)c2ccccc2C1=O	CCR6 antagonist 54, CXCR6 inh 42
